Measured values published in PMC9904295 (Drug Delivery, 2023).

What was measured:
[1] = Pharmacokinetic study in rats, intravenous; format: in vivo, Sprague-Dawley rats; conditions: i.v., 5 mg/kg in OXA
Method in brief: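 Twelve Sprague-Dawley rats (half male) were split into two groups and given one i.v. dose equivalent to 5 mg/kg. The free drug was prepared in 5% glucose. Retro-orbital blood was taken at 0.083–24 h and centrifuged at 12,000 rpm for 5 min. Plasma drug was measured by UPLC-MS/MS and total Pt by ICP-MS. Non-compartmental analysis gave AUC, Cmax, t1/2, MRT and CL; mean ± SD, n = 6.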

[2] = tested on: SW620 cells; experiment: In vivo antitumor efficacy in xenograft tumor-bearing mice; design: species or system BALB/c nude mice; conditions: xenograft tumor-bearing nude mice, i.v. once a week
Method in brief: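 Male BALB/c nude mice (18–20 g) were inoculated with 3 × 10^6 SW620 cells at the right third fat pad. At tumors of about 100–200 mm3 they were randomised into six groups, with 5% glucose as control. Test compound was given i.v. by tail vein once a week for 4 weeks at 5 or 10 mg/kg (free form) or 5, 10 or 20 mg/kg (nanoparticle). Tumor volume (L × W × W/2) and body weight were measured three times weekly, and RTV = V/V0. Tumors were weighed at the end; n = 6, mean ± SD, Student's t test.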

[3] = Toxicity evaluation after repeated dosing; format: in vivo; conditions: ICR mice
Method in brief: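 Male ICR mice (17–18 g) were randomised into six groups (n = 10), with 5% glucose as control. Test compound was given i.v. every 3 days for five doses at 7.5 or 10 mg/kg (free form) or 7.5, 10 or 15 mg/kg drug-equivalent (nanoparticle). At the end, organs were harvested for viscera index, whole blood was taken for routine counts, and serum TP, ALB, UREA and Cr were measured. Data are mean ± SD, Student's t test.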

[4] = analyte total Pt (ICP-MS) in plasma

Compound: O=C1[O][Pt]2([NH][C@@H]3CCCC[C@H]3[NH]2)[O]C1=O [OXA, oxaliplatin]
- AUC0-t ([1]; analyte OXA in plasma): 1940 ± 390 ng·h/mL
- AUC0-∞ ([1]; analyte OXA in plasma): 2030 ± 550 ng·h/mL
- CL ([1]; analyte OXA in plasma): 2,580 ± 560 mL/h/kg
- Cmax ([1]; analyte OXA in plasma): 9580 ± 1420 ng/mL
- T1/2 ([1]; analyte OXA in plasma): 0.16 ± 0.07 h
- Vz ([1]; analyte OXA in plasma): 567 ± 70 mL/kg
- AUC0-t [1, 4]: 13000 ± 3440 ng·h/mL
- AUC0-∞ [1, 4]: 19980 ± 5650 ng·h/mL
- CL [1, 4]: 127.98 ± 36.2 mL/h/kg
- Cmax [1, 4]: 4760 ± 680 ng/mL
- T1/2 [1, 4]: 17.52 ± 0.52 h
- Vz [1, 4]: 3,220 ± 818 mL/kg
- tumor growth inhibition, dose dependence [2]: dose-dependent tumor growth inhibition
- UREA ([3]; 10 mg/kg i.v. every 3 days for five times): significant decrease
- biochemical indexes (TP, ALB, UREA, Cr) ([3]; i.v. every 3 days for five times, except UREA at 10 mg/kg): No significant change
